Results taken from ChEMBL document CHEMBL1126683, “Synthesis and antitumor activity of isodoxorubicin analogues” (J Med Chem, 1993).
≈ marks a conversion by molar mass, not a printed value.

Assays:
A549 [1] = assay: Growth inhibition of A 549 cell line by MTT reduction for 3 days of incubation time; type: functional, cell-based; conditions: Homo sapiens, A549, 72 h
Method in brief: (§1)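 Exponentially growing A549 or HT29 cells were seeded at 5×10^3/mL in RPMI and exposed to graded concentrations for 72 h (37 °C, 5% CO₂), in quadruplicate wells. MTT was added at 65 h, followed by a further 7–24 h incubation. Formazan was dissolved in DMSO and read at 492 nm. Results were expressed as extinction ratio to medium-only control, and IC50 was taken as 50% growth inhibition.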

HT-29 [2] = assay: Growth inhibition of HT 29 cell line by MTT reduction for 3 days of incubation time; type: functional, cell-based; conditions: Homo sapiens, HT-29, 72 h; method in brief: as §1
L1210 [3] = assay: Growth inhibition of L1210 murine leukemia cells after 1 hr exposure in untreated control culture; type: functional, cell-based; conditions: Mus musculus, L1210, 1 h
Method in brief: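 L1210 cells were exposed to graded concentrations for 1 h at 37 °C, washed twice in McCoy 5A, and plated at 5×10^2 cells/plate in an agar upper layer using a modified Hamburger–Salmon method. Plates were kept 5–7 days at 37 °C in 5% CO₂, 20% O₂, 95% humidity. Colonies >60 μm were counted as % of untreated control, and IC50 was read from dose–response curves.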

L1210 [4] = assay: Growth inhibition of L1210 murine leukemia cells after 3 day exposure in MTT reduction assay; conditions: Mus musculus, L1210, 3 days
Homo sapiens [5] = species: Homo sapiens; assay: Activity against internally growing human tumor A-549 tested in subrenal capsule assay; type: functional
Method in brief: (§2)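 Human tumors were grown intrarenally in a subrenal capsule assay. Tumor area of the treated group was scored against the control group as follows: >50%, between 10% and 50%, or <10% of control.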

Homo sapiens [6] = species: Homo sapiens; assay: Activity against internally growing human tumor HT-29 tested in subrenal capsule assay; type: functional; method in brief: as §2
Homo sapiens [7] = species: Homo sapiens; assay: Activity against internally growing human tumor LXF tested in subrenal capsule assay; type: functional; method in brief: as §2
Homo sapiens [8] = species: Homo sapiens; assay: Activity against internally growing human tumor LXF / ADM tested in subrenal capsule assay; type: functional
Method in brief: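 Tumors were resected at about 1/3 cm, cut into pieces of about 5 mm³, and retransplanted repeatedly until sensitivity was reduced. The subline was then tested in the subrenal capsule assay, with tumor area of the treated group scored as >50%, 10–50%, or <10% of control.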

[9] = Evaluated for the degree of resistance as the ratio of IC50 L1210 / ADM to IC50 of L1210; type: functional
Method in brief: (§3)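 Colony (stem cell) assay comparing L1210 and L1210/ADM cells under continuous exposure, with the compound mixed into the agar upper layer before plating. Cells were plated at 5×10^2 per plate and incubated 5–7 days at 37 °C. Colonies >60 μm were counted relative to untreated control, and IC50 values were taken from dose–response curves to form the resistance ratios.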

[10] = Evaluated for the degree of cross resistance as the ratio of degree of resistance of doxorubicin to degree of resistance of the compound; type: functional; method in brief: as §3
L1210 [11] = assay: Growth inhibition of L1210/ADM murine leukemia cells after 3 day exposure in MTT assay; conditions: Mus musculus, L1210, 3 day
L1210 [12] = assay: Percentage ratio of mean survival time of treated animals to untreated controls for L1210 mouse leukemia treated by 3.1 mg / kg dosed intravenously on 1,5,and 9 days; conditions: route intravenous
HT-29 [13] = assay: Growth inhibition of HT 29 cell line by MTT reduction for 7 days of incubation time; conditions: Homo sapiens, HT-29, 168 h
A549 [14] = assay: cells; conditions: Homo sapiens, A549, 168 h

| Structure (SMILES) | IC50 (A549 [1]) [µg/mL] | IC50 (HT-29 [2]) [µg/mL] | IC50 (L1210 [3]) [µg/mL] | IC50 (L1210 [4]) [µg/mL] | IC50 (L1210 [11]) [µg/mL] | IC50 (HT-29 [13]) [µg/mL] | IC50 (A549 [14]) [µg/mL] | T/C (Homo sapiens [5]) [%] | T/C (Homo sapiens [6]) [%] | T/C (Homo sapiens [7]) [%] | T/C (Homo sapiens [8]) [%] | Degree of resistance [9] | Degree of cross resistance [10] | T/C (L1210 [12]) [%] |
| --- | --- | --- | --- | --- | --- | --- | --- | --- | --- | --- | --- | --- | --- | --- |
| COc1cccc2c1C(=O)c1c(O)c3c(c(O)c1C2=O)C[C@@](O)(C(=O)CO)C[C@@H]3O[C@H]1C[C@H](N)[C@H](O)[C@H](C)O1 [DOXORUBICIN] | 0.05 (≈ 0.092 µM) | 0.06 (≈ 0.11 µM) | 0.04 (≈ 0.0736 µM) | – | 0.9 (≈ 1.66 µM) | 0.02 (≈ 0.0368 µM) | 0.02 (≈ 0.0368 µM) | >10 | >10 | <10 | >10 | 45 | 100 | – |
| CC1O[C@@H](O[C@H]2C[C@](O)(CO)Cc3c(O)c4c(c(O)c32)C(=O)c2ccccc2C4=O)C[C@@H](O)[C@@H]1N1CCOCC1 (stereo partly specified) | 0.054 (≈ 0.0972 µM) | 0.13 (≈ 0.234 µM) | 0.21 (≈ 0.378 µM) | 0.15 (≈ 0.27 µM) | – | – | – | – | – | – | – | – | – | – |

Further lines, with some results ahead:

| IC50 (A549 [1]) [µg/mL] | IC50 (HT-29 [2]) [µg/mL] | IC50 (L1210 [3]) [µg/mL] | IC50 (L1210 [4]) [µg/mL] | IC50 (L1210 [11]) [µg/mL] | IC50 (HT-29 [13]) [µg/mL] | IC50 (A549 [14]) [µg/mL] | Structure (SMILES) | T/C (Homo sapiens [5]) [%] | T/C (Homo sapiens [6]) [%] | T/C (Homo sapiens [7]) [%] | T/C (Homo sapiens [8]) [%] | Degree of resistance [9] | Degree of cross resistance [10] | T/C (L1210 [12]) [%] |
| --- | --- | --- | --- | --- | --- | --- | --- | --- | --- | --- | --- | --- | --- | --- |
| 0.011 (≈ 0.0189 µM) | 0.026 (≈ 0.0447 µM) | 0.0064 (≈ 0.011 µM) | 0.015 (≈ 0.0258 µM) | – | – | – | CC1O[C@@H](O[C@H]2C[C@](O)(CO)Cc3c(O)c4c(c(O)c32)C(=O)c2ccccc2C4=O)C[C@@H](O)[C@@H]1NC(=O)C(F)(F)F (stereo partly specified) | – | – | – | – | – | – | – |
| 0.24 (≈ 0.469 µM) | 0.46 (≈ 0.899 µM) | 0.26 (≈ 0.508 µM) | 0.13 (≈ 0.254 µM) | – | – | – | CC1O[C@@H](O[C@H]2C[C@](O)(CO)Cc3c(O)c4c(c(O)c32)C(=O)c2ccccc2C4=O)C[C@@H](O)[C@@H]1N=[N+]=[N-] (stereo partly specified) | – | – | – | – | – | – | – |
| 0.009 | 0.01 | 0.022 | 0.009 | 0.1 | – | – | CC1O[C@@H](O[C@H]2C[C@](O)(CO)Cc3c(O)c4c(c(O)c32)C(=O)c2ccccc2C4=O)C[C@@H](O)[C@@H]1N.Cl (stereo partly specified) | >50 | >50 | >10 | >50 | 11 | 24 | 133 |
